Measured values taken from ChEMBL document CHEMBL2146414, “Lignan derivatives from Krameria lappacea roots inhibit acute inflammation in vivo and pro-inflammatory mediators in vitro” (J Nat Prod, 2011).
One block for each molecule: values may come before it. Calls of active or inactive are those of the source. The rule behind the calls is not given here.

What was measured:
[1] = test system: Mus musculus; assay: Antiinflammatory activity in CD1 mouse ear dermatitis model assessed as inhibition of Croton oil-induced ear edema at 0.30 umol administered topically per cm'2 of ear measured after induction of dermatitis relative to untreated control; format: functional
Procedure, shortened: (§1)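 Male CD-1 mice (28–32 g), anesthetized with ketamine 145 mg/kg i.p.; right ear (about 1 cm2) given 80 μg croton oil in 15 μL acetone, with test substance co-applied in acetone; left ear left untreated. Controls received irritant only. 6 mm punches taken from both ears; edema = weight difference treated minus untreated; % inhibition vs controls. ID50 by graphic interpolation of log dose–effect curves; ANOVA with Dunnett's test.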

[2] = test system: Mus musculus; assay: Antiinflammatory effect in CD1 mouse ear dermatitis model assessed as reduction in mast cell degranulation at 0.4 umol administered topically per cm'2 of ear measured after 6 hrs post dermatitis induction relative to control; format: functional, organism-based
Procedure, shortened: (§2)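 Male CD-1 mice (28–32 g) anesthetized with ketamine 145 mg/kg ip; right ear (about 1 cm2) given 80 μg croton oil in 15 μL acetone with test substance co-applied in acetone; controls irritant only; left ear untreated. Ears fixed in 10% formalin, paraffin-embedded, 10 μm sections stained hematoxylin-eosin or Giemsa, examined by light microscopy at set times after induction.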

[3] = test system: Mus musculus; assay: Antiinflammatory effect in CD1 mouse ear dermatitis model assessed as dermal swelling at 0.4 umol administered topically per cm'2 of ear after 9 hrs of post dermatitis induction relative to control; format: functional, organism-based; procedure, shortened: as §2
[4] = test system: Mus musculus; assay: Antiinflammatory effect in CD1 mouse ear dermatitis model assessed as reduction in vascular changes at 0.4 umol administered topically per cm'2 of ear measured after 6 hrs post dermatitis induction relative to control; format: functional, organism-based; procedure, shortened: as §2
[5] = test system: Mus musculus; assay: Antiinflammatory effect in CD1 mouse ear dermatitis model assessed as reduction in leukocyte infiltration-based myeloperoxidase at 0.4 umol administered topically per cm'2 of ear measured after 6 hrs post dermatitis induction relative to control; format: functional, organism-based
Procedure, shortened: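 CD-1 mice, croton oil 80 μg in acetone on right ear with topical test substance; ear punch (6 mm) homogenized in 0.1 M sodium acetate pH 4.2 with 0.1% HTAB, centrifuged 15000g 5 min; supernatant myeloperoxidase measured with TMB (2.83 mM) and 0.7 mM H2O2, 5 min at 25 °C, stopped with acetic acid, A620; duplicates; units = nM TMB oxidized/min.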

[6] = test system: Mus musculus; assay: Antiinflammatory activity in CD1 mouse ear dermatitis model assessed as inhibition of Croton oil-induced ear edema at 0.10 umol administered topically per cm'2 of ear measured after induction of dermatitis relative to untreated control; format: functional; procedure, shortened: as §1
[7] = test system: Mus musculus; assay: Antiinflammatory activity in CD1 mouse ear dermatitis model assessed as inhibition of Croton oil-induced ear edema at 0.4 umol administered topically per cm'2 of ear measured 48 hrs after induction of dermatitis relative to untreated control
[8] = test system: Mus musculus; assay: Antiinflammatory activity in CD1 mouse ear dermatitis model assessed as inhibition of Croton oil-induced ear edema administered topically per cm'2 of ear measured after induction of dermatitis relative to untreated control; format: functional
[9] = test system: Mus musculus; assay: Antiinflammatory effect in CD1 mouse ear dermatitis model assessed as preservance of mast cell degranulation at 0.4 umol administered topically per cm'2 of ear measured after 6 hrs post dermatitis induction relative to control; format: functional, organism-based; procedure, shortened: as §2
[10] = test system: Mus musculus; assay: Antiinflammatory activity in CD1 mouse ear dermatitis model assessed as inhibition of Croton oil-induced ear edema at 1 umol administered topically per cm'2 of ear measured after induction of dermatitis relative to untreated control; format: functional; procedure, shortened: as §1
[11] = test system: Mus musculus; assay: Antiinflammatory effect in CD1 mouse ear dermatitis model assessed as reduction in cellular changes at 0.4 umol administered topically per cm'2 of ear measured after 6 hrs post dermatitis induction relative to control; format: functional, organism-based; procedure, shortened: as §2
[12] = Inhibition of NFkappaB activity transfected in HEK293 cells pretreated for 1 hr before 6 hrs of LPS challenge by luciferase reporter gene assay; settings: Homo sapiens
[13] = test system: Mus musculus; assay: Antiinflammatory activity in CD1 mouse ear dermatitis model assessed as inhibition of Croton oil-induced ear edema at 0.04 umol administered topically per cm'2 of ear measured 12 hrs after induction of dermatitis relative to untreated control; format: functional; procedure, shortened: as §1
[14] = test system: Mus musculus; assay: Antiinflammatory effect in CD1 mouse ear dermatitis model assessed as reduction in vascular changes at 0.04 umol administered topically per cm'2 of ear measured after 6 hrs post dermatitis induction relative to control; format: functional, organism-based; procedure, shortened: as §2
[15] = test system: Mus musculus; assay: Antiinflammatory activity in CD1 mouse ear dermatitis model assessed as reduction in AUC of Croton oil-induced ear edema response at 0.04 umol administered topically per cm'2 of ear measured 48 hrs after induction of dermatitis relative to untreated control; format: functional
Procedure, shortened: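 Croton oil dermatitis on the right ear of anesthetized male CD-1 mice, with compound co-applied topically in acetone. Ear punch weight difference (treated minus untreated ear) measured at several times up to 48 h.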

[16] = test system: Mus musculus; assay: Antiinflammatory activity in CD1 mouse ear dermatitis model assessed as reduction in leukocyte infiltration-based myeloperoxidase activity at 0.04 umol administered topically per cm'2 of ear measured 3 to 48 hrs post dermatitis induction relative to untreated control; format: functional
Procedure, shortened: (§3)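 Same croton oil ear model in CD-1 mice. The ear punch is homogenized in 0.1 M acetate pH 4.2 with 0.1% HTAB and centrifuged 15000g for 5 min. Supernatant myeloperoxidase is assayed with 2.83 mM TMB plus 0.7 mM H2O2 for 5 min at 25 °C, stopped with acetic acid, A620, duplicates.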

[17] = test system: Mus musculus; assay: Antiinflammatory activity in CD1 mouse ear dermatitis model assessed as inhibition of Croton oil-induced ear edema at 0.04 umol administered topically per cm'2 of ear measured 6 hrs after induction of dermatitis relative to untreated control; format: functional; procedure, shortened: as §1
[18] = test system: Mus musculus; assay: Antiinflammatory effect in CD1 mouse ear dermatitis model assessed as reduction in cellular changes at 0.04 umol administered topically per cm'2 of ear measured after 6 hrs post dermatitis induction relative to control; format: functional, organism-based; procedure, shortened: as §2
[19] = test system: Mus musculus; assay: Antiinflammatory activity in CD1 mouse ear dermatitis model assessed as inhibition of Croton oil-induced ear edema at 0.01 umol administered topically per cm'2 of ear measured after induction of dermatitis relative to untreated control; format: functional; procedure, shortened: as §1
[20] = test system: Mus musculus; assay: Antiinflammatory activity in CD1 mouse ear dermatitis model assessed as reduction in AUC of global leukocyte infiltration-based myeloperoxidase activity at 0.04 umol administered topically per cm'2 of ear measured 3 to 48 hrs post dermatitis induction relative to untreated control; format: functional; procedure, shortened: as §3
[21] = test system: Mus musculus; assay: Antiinflammatory activity in CD1 mouse ear dermatitis model assessed as inhibition of Croton oil-induced ear edema at 0.03 umol administered topically per cm'2 of ear measured after induction of dermatitis relative to untreated control; format: functional; procedure, shortened: as §1
[22] = test system: Radical scavenging activity; assay: Antioxidant activity assessed as DPPH free radical scavenging activity after 30 mins by spectrophotometry; format: functional; settings: read-out: IC50

Compound: COc1ccc2c(c1)c(CC(=O)O)c(C)n2C(=O)c1ccc(Cl)cc1 [INDOMETHACIN]
inhibition (INH) [1]: 51%
inhibition [2]: Active
inhibition [3]: inactive
inhibition [4]: Active
inhibition [5]: Active
inhibition (INH) [6]: 25%
inhibition [7]: inactive
ID50 [8]: 0.29 umol/cm2
inhibition [9]: Active
inhibition (INH) [10]: 80%
inhibition [11]: Active

Compound: C=C1C(=O)O[C@@H]2[C@H]3O[C@]3(C)CC/C=C(\C)CC[C@@H]12
IC50 [12]: 1.4 µM

Compound: C[C@]12CCC(=O)C=C1CC[C@@H]1[C@@H]2[C@@H](O)C[C@@]2(C)[C@H]1CC[C@]2(O)C(=O)CO [HYDROCORTISONE]
inhibition (INH) [13]: 60%
inhibition [14]: Active
inhibition (INH) [15]: 69%
inhibition (INH) [16]: 35%
inhibition (INH) [17]: 79%
inhibition [18]: Active
inhibition (INH) [6]: 77%
ID50 [8]: 0.03 umol/cm2
inhibition (INH) [19]: 29%
inhibition (INH) [20]: 51%
inhibition (INH) [21]: 55%

IC50 [22]: 24.2 µM
Compound: O=C1O[C@H]([C@@H](O)CO)C(O)=C1O [ASCORBIC ACID]
